# Reference: ChEMBL document CHEMBL4270603, “Computer-aided drug discovery: Novel 3,9-disubstituted eudistomin U derivatives as potent antibacterial agents” (Eur J Med Chem, 2018)
# Activity calls are given as the source filed them. No cut-off for these calls is given here.
# Tests used:
# Staphylococcus aureus [1] = experiment: Antibacterial activity against Staphylococcus aureus CGMCC 1.8721 measured after 12 to 14 hrs; type: functional
# Procedure, shortened: (§1)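 Twofold (double) dilution method for in vitro antibacterial activity, with fosfomycin sodium, ciprofloxacin and propineb as positive controls.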
# Ralstonia solanacearum [2] = experiment: Antibacterial activity against Ralstonia solanacearum CGMCC 1.12711 measured after 12 to 14 hrs; type: functional
# Procedure, shortened: (§2)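 In vitro double dilution method, run alongside fosfomycin sodium, ciprofloxacin and propineb as positive controls.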
# Staphylococcus aureus [3] = experiment: Antibacterial activity against methicillin-resistant Staphylococcus aureus ATCC 43300 measured after 12 to 14 hrs; type: functional; procedure, shortened: as §2
# Bacillus cereus [4] = experiment: Antibacterial activity against Bacillus cereus CGMCC 1.1846 measured after 12 to 14 hrs; type: functional; procedure, shortened: as §1
# Bacillus cereus [5] = experiment: Potency index, ratio of ciprofloxacin MIC to test compound MIC for Bacillus cereus CGMCC 1.1846; type: functional
# Ralstonia solanacearum [6] = experiment: Potency index, ratio of propineb MIC to test compound MIC for Ralstonia solanacearum CGMCC 1.12711; type: functional
# Staphylococcus aureus [7] = experiment: Induction of morphological changes in Staphylococcus aureus assessed as disruption of cell membrane at 0.5 MIC after 1 hr by transmission electron microscopic analysis; type: functional, organism-based; details: 0.5 M
# Procedure, shortened: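 S. aureus cells were exposed to compound for 1 h, then imaged by transmission electron microscopy for cell-membrane boundary integrity, with untreated cells as the comparison.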
# Staphylococcus aureus [8] = experiment: Bactericidal activity against Staphylococcus aureus assessed as disruption of bacterial membrane at 1.5625 micromol/l after 1 hr by Hoechst/propidium iodide staining based fluorescence microscopic analysis; type: functional, organism-based
# Procedure, shortened: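 S. aureus cells were incubated with compound for 1 h, then dual-stained with Hoechst and propidium iodide and imaged by fluorescence microscopy, with untreated cells as the control. Hoechst enters intact cells and gives blue fluorescence. PI gives red fluorescence only when the membrane is disrupted. Blue, red and merged channels were compared.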
# Staphylococcus aureus [9] = experiment: Induction of morphological changes in Staphylococcus aureus assessed as appearance of irregular cell surface at 1.5625 micromol/l after 1 hr by scanning electron microscopic analysis; type: functional, organism-based
# Procedure, shortened: (§3)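 Cell-surface morphology of compound-treated S. aureus was imaged by scanning electron microscopy and compared with an untreated blank group.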
# Calf thymus DNA = experiment: Binding affinity to calf thymus DNA by isothermal titration calorimetric method; type: nucleic-acid assay, Bos taurus
# Procedure, shortened: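 DNA was titrated with compound by isothermal titration calorimetry at 298 K. Heat flow was recorded over time, and thermodynamic constants were obtained by fitting to an independent binding model.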
# Staphylococcus aureus [10] = experiment: Potency index, ratio of ciprofloxacin MIC to test compound MIC for methicillin-resistant Staphylococcus aureus ATCC 43300; type: functional
# Staphylococcus aureus [11] = experiment: Induction of morphological changes in Staphylococcus aureus assessed as appearance of rough cell surface at 1.5625 micromol/l after 1 hr by scanning electron microscopic analysis; type: functional, organism-based; procedure, shortened: as §3
Compound,MIC (Staphylococcus aureus [1]),MIC (Ralstonia solanacearum [2]),MIC (Staphylococcus aureus [3]),MIC (Bacillus cereus [4]),Ratio (Bacillus cereus [5]),Ratio (Ralstonia solanacearum [6]),Activity (Staphylococcus aureus [7]),Activity (Staphylococcus aureus [8]),Activity (Staphylococcus aureus [9]),Kd (Calf thymus DNA),Ka (Calf thymus DNA; Bos taurus),Ratio (Staphylococcus aureus [10]),Activity (Staphylococcus aureus [11])
C[C@@H]1O[C@@H]1P(=O)(O)O [PHOSPHOMYCIN DISODIUM],100 µM,50 µM,50 µM,25 µM,–,–,–,–,–,–,–,–,–
COC(=O)c1cc2c3ccccc3n(Cc3ccccc3)c2c(-c2cn(C(C)=O)c3ccccc23)n1,> 100 µM,> 100 µM,> 100 µM,> 100 µM,–,–,–,–,–,–,–,–,–
COC(=O)c1cc2c3ccccc3n(Cc3ccc(C)cc3)c2c(-c2cn(C(C)=O)c3ccccc23)n1,> 100 µM,> 100 µM,> 100 µM,> 100 µM,–,–,–,–,–,–,–,–,–
OCc1cc2c3ccccc3n(Cc3cccc(C(F)(F)F)c3)c2c(-c2c[nH]c3ccccc23)n1,3.12 µM,3.12 µM,12.5 µM,3.12 µM,2,–,–,–,–,–,–,–,–
OCc1cc2c3ccccc3n(Cc3ccc(Br)cc3)c2c(-c2c[nH]c3ccccc23)n1,3.12 µM,1.56 µM,3.12 µM,3.12 µM,2,16,Active,Active,Active,553 nM,1.81 ×10⁶ /M,4,Active
COC(=O)c1cc2c3ccccc3n(Cc3ccccc3Cl)c2c(-c2cn(C(C)=O)c3ccccc23)n1,100 µM,> 100 µM,> 100 µM,> 100 µM,–,–,–,–,–,–,–,–,–
COC(=O)c1cc2c3ccccc3n(Cc3ccccc3Br)c2c(-c2cn(C(C)=O)c3ccccc23)n1,> 100 µM,> 100 µM,> 100 µM,> 100 µM,–,–,–,–,–,–,–,–,–
COC(=O)c1cc2c3ccccc3n(Cc3cccc(Cl)c3)c2c(-c2cn(C(C)=O)c3ccccc23)n1,> 100 µM,> 100 µM,> 100 µM,> 100 µM,–,–,–,–,–,–,–,–,–
COC(=O)c1cc2c3ccccc3n(Cc3ccccc3C(F)(F)F)c2c(-c2cn(C(C)=O)c3ccccc23)n1,> 100 µM,> 100 µM,> 100 µM,> 100 µM,–,–,–,–,–,–,–,–,–
OCc1cc2c3ccccc3n(Cc3ccccc3F)c2c(-c2c[nH]c3ccccc23)n1,25 µM,25 µM,> 100 µM,50 µM,–,–,–,–,–,–,–,–,–
COC(=O)c1cc2c3ccccc3n(Cc3ccc(F)cc3)c2c(-c2cn(C(C)=O)c3ccccc23)n1,> 100 µM,> 100 µM,> 100 µM,> 100 µM,–,–,–,–,–,–,–,–,–
COC(=O)c1cc2c3ccccc3n(Cc3cccc(C)c3)c2c(-c2cn(C(C)=O)c3ccccc23)n1,> 100 µM,> 100 µM,> 100 µM,> 100 µM,–,–,–,–,–,–,–,–,–
COC(=O)c1cc2c3ccccc3n(Cc3ccccc3C)c2c(-c2cn(C(C)=O)c3ccccc23)n1,> 100 µM,> 100 µM,> 100 µM,100 µM,–,–,–,–,–,–,–,–,–
COC(=O)c1cc2c3ccccc3n(Cc3ccc(Br)cc3)c2c(-c2cn(C(C)=O)c3ccccc23)n1,> 100 µM,> 100 µM,> 100 µM,> 100 µM,–,–,–,–,–,–,–,–,–
O=C(O)c1cn(C2CC2)c2cc(N3CCNCC3)c(F)cc2c1=O [CIPROFLOXACIN],3.12 µM,3.12 µM,12.5 µM,6.25 µM,–,–,–,–,–,–,–,–,–
COC(=O)c1cc2c3ccccc3n(Cc3ccc(C(F)(F)F)cc3)c2c(-c2cn(C(C)=O)c3ccccc23)n1,> 100 µM,> 100 µM,> 100 µM,> 100 µM,–,–,–,–,–,–,–,–,–
OCc1cc2c3ccccc3n(Cc3ccc(Cl)cc3)c2c(-c2c[nH]c3ccccc23)n1,25 µM,12.5 µM,50 µM,12.5 µM,–,–,–,–,–,–,–,–,–
COC(=O)c1cc2c3ccccc3n(Cc3cccc(F)c3)c2c(-c2cn(C(C)=O)c3ccccc23)n1,> 100 µM,> 100 µM,> 100 µM,> 100 µM,–,–,–,–,–,–,–,–,–
